{"source": "ChEMBL document CHEMBL1123846", "about": "“Chemical differentiating agents. Differentiation of HL-60 cells by hexamethylenebis[acetamide] analogues” (1987)", "key": {"[1]": {"test_system": "HL-60", "experiment": "Percent of viability for HL-60 cells was determined by dividing number of viable differentiated cells by total number of viable cells, at concentration of 2.5 mM", "assay_type": "functional, Homo sapiens", "how_it_was_run": "(§1)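 HL-60 cultures were seeded at 2×10^5/mL with agent added from ethanol or Me2SO, final Me2SO up to 77 mM, and harvested on day 4. Total cells were counted on a Coulter counter, and the viable fraction of total cells was determined by trypan blue exclusion.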"}, "[2]": {"test_system": "HL-60", "experiment": "Percent of viability for HL-60 cells was determined by dividing number of viable differentiated cells by total number of viable cells, at concentration of 3.0 mM", "assay_type": "functional, Homo sapiens", "how_it_was_run": "as §1"}, "[3]": {"test_system": "HL-60", "experiment": "Differentiation studies was conducted with the HL-60 human myeloid leukemia cell line and Total cells were counted with a Coulter counter, at a concentration of 2.5 mM", "assay_type": "functional", "how_it_was_run": "(§2)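 HL-60 cells seeded at 2×10^5/mL with test agent added from ethanol or Me2SO stock; final Me2SO no more than 77 mM. Total cells counted on a Coulter counter on day 4.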"}, "[4]": {"test_system": "HL-60", "experiment": "Differentiation studies was conducted with the HL-60 human myeloid leukemia cell line and Total cells were counted with a Coulter counter, at a concentration of 3.0 mM", "assay_type": "functional", "how_it_was_run": "as §2"}, "[5]": {"test_system": "HL-60", "experiment": "Percent of differentiated in HL-60 cells was determined by dividing number of viable differentiated cells by total number of viable cells, at a concentration of 3.0 mM", "assay_type": "functional, Homo sapiens", "how_it_was_run": "(§3)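 HL-60 cells started at 2×10^5/mL and counted on day 4. Test agents were added from ethanol or Me2SO, with final Me2SO at most 77 mM. Differentiation was scored by formazan production, which requires superoxide from living cells. % D is the number of viable differentiated cells divided by the total number of viable cells.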"}, "[6]": {"test_system": "HL-60", "experiment": "Percent of differentiated in HL-60 cells was determined by dividing number of viable differentiated cells by total number of viable cells, at a concentration of 2.0 mM", "assay_type": "functional, Homo sapiens", "how_it_was_run": "as §3"}, "[7]": {"test_system": "HL-60", "experiment": "Percent of differentiated in HL-60 cells was determined by dividing number of viable differentiated cells by total number of viable cells, at a concentration of 2.5 mM", "assay_type": "functional, Homo sapiens", "how_it_was_run": "as §3"}, "[8]": {"test_system": "HL-60", "experiment": "Percent of viability for HL-60 cells was determined by dividing number of viable differentiated cells by total number of viable cells, at concentration of 2.0 mM", "assay_type": "functional, Homo sapiens", "how_it_was_run": "as §1"}, "[9]": {"test_system": "HL-60", "experiment": "Differentiation studies was conducted with the HL-60 human myeloid leukemia cell line and total cells were counted with a Coulter counter, at a concentration of 2.0 mM", "assay_type": "functional", "how_it_was_run": "as §2"}, "[10]": {"test_system": "HL-60", "experiment": "Percent of differentiated HL-60 cells was determined by dividing number of viable differentiated cells by total number of viable cells, at a concentration of 2.0 mM", "assay_type": "functional, Homo sapiens", "how_it_was_run": "as §3"}, "[11]": {"test_system": "HL-60", "experiment": "Percent of viability for HL-60 cells was determined by dividing number of viable differentiated cells by total number of viable cells, at concentration of 4.0 mM", "assay_type": "functional, Homo sapiens", "how_it_was_run": "as §1"}, "[12]": {"test_system": "HL-60", "experiment": "Differentiation studies was conducted with the HL-60 human myeloid leukemia cell line and Total cells were counted with a Coulter counter, at a concentration of 4.0 mM", "assay_type": "functional", "how_it_was_run": "as §2"}, "[13]": {"test_system": "HL-60", "experiment": "Percent of differentiated HL-60 cells was determined by dividing number of viable differentiated cells by total number of viable cells, at a concentration of 3.0 mM", "assay_type": "functional, Homo sapiens", "how_it_was_run": "as §3"}, "[14]": {"test_system": "HL-60", "experiment": "Percent of differentiated HL-60 cells was determined by dividing number of viable differentiated cells by total number of viable cells, at a concentration of 4.0 mM", "assay_type": "functional, Homo sapiens", "how_it_was_run": "as §3"}, "[15]": {"test_system": "HL-60", "experiment": "Percent of viability for HL-60 cells was determined by dividing number of viable differentiated cells by total number of viable cells, at concentration of 38 mM", "assay_type": "functional, Homo sapiens", "how_it_was_run": "as §1"}, "[16]": {"test_system": "HL-60", "experiment": "Percent of viability for HL-60 cells was determined by dividing number of viable differentiated cells by total number of viable cells, at concentration of 64 mM", "assay_type": "functional, Homo sapiens", "how_it_was_run": "as §1"}, "[17]": {"test_system": "HL-60", "experiment": "Percent of viability for HL-60 cells was determined by dividing number of viable differentiated cells by total number of viable cells, at concentration of 77 mM", "assay_type": "functional, Homo sapiens", "how_it_was_run": "as §1"}, "[18]": {"test_system": "HL-60", "experiment": "Differentiation studies was conducted with the HL-60 human myeloid leukemia cell line and Total cells were counted with a Coulter counter, at a concentration of 64 mM", "assay_type": "functional", "how_it_was_run": "as §2"}, "[19]": {"test_system": "HL-60", "experiment": "Differentiation studies was conducted with the HL-60 human myeloid leukemia cell line and Total cells were counted with a Coulter counter, at a concentration of 77 mM", "assay_type": "functional", "how_it_was_run": "as §2"}, "[20]": {"test_system": "HL-60", "experiment": "Percent of differentiated HL-60 cells was determined by dividing number of viable differentiated cells by total number of viable cells, at a concentration of 77 mM", "assay_type": "functional, Homo sapiens", "how_it_was_run": "as §3"}, "[21]": {"test_system": "HL-60", "experiment": "Percent of differentiated HL-60 cells was determined by dividing number of viable differentiated cells by total number of viable cells, at a concentration of 38 mM", "assay_type": "functional, Homo sapiens", "how_it_was_run": "as §3"}, "[22]": {"test_system": "HL-60", "experiment": "Percent of differentiated HL-60 cells was determined by dividing number of viable differentiated cells by total number of viable cells, at a concentration of 64 mM", "assay_type": "functional, Homo sapiens", "how_it_was_run": "as §3"}, "[23]": {"test_system": "HL-60", "experiment": "Differentiation studies was conducted with the HL-60 human myeloid leukemia cell line and total cells were counted with a Coulter counter, at a concentration of 38 mM", "assay_type": "functional", "how_it_was_run": "as §2"}, "[24]": {"test_system": "HL-60", "experiment": "Percent of differentiated HL-60 cells was determined by dividing number of viable differentiated cells by total number of viable cells, at a concentration of 1.0 mM", "assay_type": "functional, Homo sapiens", "how_it_was_run": "as §3"}, "[25]": {"test_system": "HL-60", "experiment": "Differentiation studies was conducted with the HL-60 human myeloid leukemia cell line and total cells were counted with a Coulter counter, at a concentration of 1.0 mM", "assay_type": "functional", "how_it_was_run": "as §2"}, "[26]": {"test_system": "HL-60", "experiment": "Percent of differentiated HL-60 cells was determined by dividing number of viable differentiated cells by total number of viable cells, at a concentration of 2.5 mM", "assay_type": "functional, Homo sapiens", "how_it_was_run": "as §3"}, "[27]": {"test_system": "HL-60", "experiment": "Percent of viability for HL-60 cells was determined by dividing number of viable differentiated cells by total number of viable cells, at concentration of 1.0 mM", "assay_type": "functional, Homo sapiens", "how_it_was_run": "as §1"}}, "data": [{"compound": "CC(=O)N(CCCCCCN(C(C)=O)C(C)=O)C(C)=O", "values": [{"measurement": "V", "setting": "[1]", "value": 51, "unit": "%"}, {"measurement": "V", "setting": "[2]", "value": 45, "unit": "%"}, {"measurement": "Total cells", "setting": "[3]", "value": 480000, "unit": "mL"}, {"measurement": "Total cells", "setting": "[4]", "value": 300000, "unit": "mL"}, {"measurement": "D", "setting": "[5]", "value": 80, "unit": "%"}, {"measurement": "D", "setting": "[6]", "value": 65, "unit": "%"}, {"measurement": "D", "setting": "[7]", "value": 76, "unit": "%"}, {"measurement": "V", "setting": "[8]", "value": 71, "unit": "%"}, {"measurement": "Total cells", "setting": "[9]", "value": 530000, "unit": "mL"}]}, {"compound": "CC(=O)NCCCCCCNC(C)=O", "note": "[HEXAMETHYLENEBISACETAMIDE]", "values": [{"measurement": "D", "setting": "[10]", "value": 32, "unit": "%"}, {"measurement": "V", "setting": "[2]", "value": 68, "unit": "%"}, {"measurement": "V", "setting": "[11]", "value": 29, "unit": "%"}, {"measurement": "Total cells", "setting": "[4]", "value": 520000, "unit": "mL"}, {"measurement": "Total cells", "setting": "[12]", "value": 390000, "unit": "mL"}, {"measurement": "D", "setting": "[13]", "value": 59, "unit": "%"}, {"measurement": "D", "setting": "[14]", "value": 84, "unit": "%"}, {"measurement": "V", "setting": "[8]", "value": 74, "unit": "%"}, {"measurement": "Total cells", "setting": "[9]", "value": 690000, "unit": "mL"}]}, {"compound": "C[S+](C)[O-]", "note": "[DIMETHYL SULFOXIDE]", "values": [{"measurement": "V", "setting": "[15]", "value": 97, "unit": "%"}, {"measurement": "V", "setting": "[16]", "value": 96, "unit": "%"}, {"measurement": "V", "setting": "[17]", "value": 94, "unit": "%"}, {"measurement": "Total cells", "setting": "[18]", "value": 980000, "unit": "cells/mL"}, {"measurement": "Total cells", "setting": "[19]", "value": 930000, "unit": "cells/mL"}, {"measurement": "D", "setting": "[20]", "value": 6, "unit": "%"}, {"measurement": "D", "setting": "[21]", "value": 6, "unit": "%"}, {"measurement": "D", "setting": "[22]", "value": 9, "unit": "%"}, {"measurement": "Total cells", "setting": "[23]", "value": 970000, "unit": "cells/mL"}]}, {"compound": "CC(=O)N(C)CCCCCCN(C)C(C)=O", "values": [{"measurement": "D", "setting": "[24]", "value": 10, "unit": "%"}, {"measurement": "D", "setting": "[10]", "value": 74, "unit": "%"}, {"measurement": "V", "setting": "[1]", "value": 32, "unit": "%"}, {"measurement": "V", "setting": "[2]", "value": 30, "unit": "%"}, {"measurement": "Total cells", "setting": "[3]", "value": 510000, "unit": "mL"}, {"measurement": "Total cells", "setting": "[4]", "value": 420000, "unit": "mL"}, {"measurement": "Total cells", "setting": "[25]", "value": "1.12e+06", "unit": "mL"}, {"measurement": "D", "setting": "[26]", "value": 93, "unit": "%"}, {"measurement": "D", "setting": "[13]", "value": 94, "unit": "%"}, {"measurement": "V", "setting": "[27]", "value": 90, "unit": "%"}, {"measurement": "V", "setting": "[8]", "value": 57, "unit": "%"}, {"measurement": "Total cells", "setting": "[9]", "value": 700000, "unit": "mL"}]}]}
